Measured values reported in ChEMBL document CHEMBL3526048, “In vitro metabolism of rivoglitazone, a novel peroxisome proliferator-activated receptor γ agonist, in rat, monkey, and human liver microsomes and freshly isolated hepatocytes” (Drug Metab Dispos, 2011).

How the values were obtained:
Hepatocyte [1] = assay: Drug level in rat hepatocytes treated with [14C]-rivoglitazone at 30 uM after 3 hrs by radio-HPLC/LC-MS/MS analysis; type: ADME, cell-based
[2] = Retention time of the compound by LC-MS/MS analysis; type: physicochemical
Outline: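 LC-MS/MS used a YMC-Pack ODS-A column (1.5 × 150 mm, 5 μm) at 30°C, 0.1 ml/min. Mobile phase was water and acetonitrile, each with 0.01% TFA. Gradient: 12→60% B over 30 min, →90% B over 5 min, hold 5 min. Detection was UV 220 nm with positive ESI Q-TOF (capillary 3300 V, cone 45 V), collision energy 20 eV and xenon as collision gas.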

Hepatocyte [3] = assay: Drug level in human hepatocytes treated with [14C]-rivoglitazone at 30 uM after 3 hrs by radio-HPLC/LC-MS/MS analysis; type: ADME, cell-based
Outline: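 Freshly isolated hepatocytes were suspended in HBSS at 2×10^6 viable cells/ml; trypan-blue viability was rat 88%, monkey 91 and 94%, human 66, 73 and 81%. Donors were rat (7 weeks, 170 g) and two male cynomolgus monkeys. Cells were incubated with [¹⁴C]rivoglitazone (30 μM) for 3 h at 37°C under 95% O₂/5% CO₂. Acetonitrile stop, sonication, samples pooled per species, supernatant analysed by radio-HPLC and LC-MS.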

[4] = Drug level in monkey hepatocytes treated with [14C]-rivoglitazone at 30 uM after 3 hrs by radio-HPLC/LC-MS/MS analysis; conditions: cynomolgus monkey
Hepatocyte [5] = assay: Drug level in rat hepatocytes treated with [14C]-rivoglitazone at 30 uM after 3 hrs by radio-HPLC/LC-MS/MS analysis in presence of NADPH-generating system/SAM; type: ADME, cell-based
Hepatocyte [6] = assay: Drug level in human hepatocytes treated with [14C]-rivoglitazone at 30 uM after 3 hrs by radio-HPLC/LC-MS/MS analysis in presence of NADPH-generating system/SAM; type: ADME, cell-based
Liver microsome [7] = assay: Drug level in Sprague-Dawley rat liver microsomes treated with [14C]-rivoglitazone at 20 uM after 2 hrs by radio-HPLC/LC-MS/MS analysis in presence of NADPH-generating system/SAM; type: ADME
Outline: (§1)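 Pooled male liver microsomes (1 mg/ml protein; rat from 94 Sprague-Dawley, monkey from 8 cynomolgus, human from 23 donors) were incubated with [¹⁴C]rivoglitazone (20 μM). Buffer: 10 mM potassium phosphate (pH 7.4). Cofactors: NADPH-generating system (2 mM NADP⁺, 20 mM G6P, 2 U/ml G6PDH, 10 mM MgCl₂), with or without 2 mM SAM. Incubation 2 h at 37°C with shaking; controls lacked NADPH system and SAM alone. Acetonitrile stop, radio-HPLC plus LC-MS.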

[8] = Drug level in cynomolgus monkey liver microsomes treated with [14C]-rivoglitazone at 20 uM after 2 hrs by radio-HPLC/LC-MS/MS analysis in presence of NADPH-generating system/SAM; type: ADME, Macaca fascicularis; outline: as §1
Liver microsome [9] = assay: Drug level in human liver microsomes treated with [14C]-rivoglitazone at 20 uM after 2 hrs by radio-HPLC/LC-MS/MS analysis in presence of NADPH-generating system/SAM; type: ADME; outline: as §1
[10] = tested on: Hepatocyte (Macaca fascicularis); assay: Drug level in monkey hepatocytes treated with [14C]-rivoglitazone at 30 uM after 3 hrs by radio-HPLC/LC-MS/MS analysis in presence of NADPH-generating system/SAM; conditions: cynomolgus monkey
Hepatocyte [11] = assay: Drug level in rat hepatocytes treated with [14C]-rivoglitazone at 30 uM after 3 hrs by radio-HPLC/LC-MS/MS analysis in presence of UDPGA and UDPGA/SAM; type: ADME, cell-based
Hepatocyte [12] = assay: Drug level in human hepatocytes treated with [14C]-rivoglitazone at 30 uM after 3 hrs by radio-HPLC/LC-MS/MS analysis in presence of UDPGA and UDPGA/SAM; type: ADME, cell-based
Liver microsome [13] = assay: Drug level in Sprague-Dawley rat liver microsomes treated with [14C]-rivoglitazone at 20 uM after 4 hrs by radio-HPLC/LC-MS/MS analysis in presence of UDPGA and UDPGA/SAM; type: ADME
Outline: (§2)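 Pooled male liver microsomes (1 mg/ml; rat from 94 Sprague-Dawley, monkey from 8 cynomolgus, human from 23 donors) were pretreated with alamethicin (50 μg/mg protein, 15 min, ice). Incubation with [¹⁴C]rivoglitazone (20 μM) in 100 mM Tris-HCl (pH 7.5), 10 mM MgCl₂, 5 mM UDPGA, with or without 2 mM SAM, 4 h at 37°C. Controls lacked UDPGA and SAM alone. Radio-HPLC and LC-MS analysis.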

[14] = Drug level in cynomolgus monkey liver microsomes treated with [14C]-rivoglitazone at 20 uM after 4 hrs by radio-HPLC/LC-MS/MS analysis in presence of UDPGA and UDPGA/SAM; type: ADME, Macaca fascicularis; outline: as §2
Liver microsome [15] = assay: Drug level in human liver microsomes treated with [14C]-rivoglitazone at 20 uM after 4 hrs by radio-HPLC/LC-MS/MS analysis in presence of UDPGA and UDPGA/SAM; type: ADME; outline: as §2
[16] = target: T1, UDP-glucuronosyltransferase 1A3 (Homo sapiens, UniProt P35503); assay: Activity of human UGT1A3 expressed in microsomes isolated from baculovirus infected insect cell assessed as enzyme-mediated compound formation treated with [14C]-rivoglitazone at 20 uM after 4 hrs by radio-HPLC/LC-MS/MS analysis in presence of NADPH-generating system/SAM; type: ADME
T1 sequence (P35503 whole entry): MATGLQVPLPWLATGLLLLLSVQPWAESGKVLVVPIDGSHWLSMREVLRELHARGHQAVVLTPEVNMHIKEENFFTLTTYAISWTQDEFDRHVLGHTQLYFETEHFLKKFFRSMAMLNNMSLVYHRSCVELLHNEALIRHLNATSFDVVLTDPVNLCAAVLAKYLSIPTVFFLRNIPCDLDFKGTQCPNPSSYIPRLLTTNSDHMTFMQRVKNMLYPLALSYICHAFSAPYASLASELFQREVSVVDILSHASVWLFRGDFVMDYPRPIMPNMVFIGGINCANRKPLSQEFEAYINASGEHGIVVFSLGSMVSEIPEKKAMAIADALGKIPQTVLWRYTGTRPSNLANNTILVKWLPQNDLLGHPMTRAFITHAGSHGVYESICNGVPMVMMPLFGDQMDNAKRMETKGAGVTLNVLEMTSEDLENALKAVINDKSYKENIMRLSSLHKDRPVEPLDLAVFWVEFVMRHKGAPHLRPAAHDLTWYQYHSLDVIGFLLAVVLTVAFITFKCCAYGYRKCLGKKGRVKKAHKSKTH

[17] = target: T2, UDP-glucuronosyltransferase 2B7 (Homo sapiens, UniProt P16662); assay: Activity of human UGT2B7 expressed in microsomes isolated from baculovirus infected insect cell assessed as enzyme-mediated compound formation treated with [14C]-rivoglitazone at 20 uM after 4 hrs by radio-HPLC/LC-MS/MS analysis in presence of NADPH-generating system/SAM; type: ADME
T2 sequence (P16662 whole entry): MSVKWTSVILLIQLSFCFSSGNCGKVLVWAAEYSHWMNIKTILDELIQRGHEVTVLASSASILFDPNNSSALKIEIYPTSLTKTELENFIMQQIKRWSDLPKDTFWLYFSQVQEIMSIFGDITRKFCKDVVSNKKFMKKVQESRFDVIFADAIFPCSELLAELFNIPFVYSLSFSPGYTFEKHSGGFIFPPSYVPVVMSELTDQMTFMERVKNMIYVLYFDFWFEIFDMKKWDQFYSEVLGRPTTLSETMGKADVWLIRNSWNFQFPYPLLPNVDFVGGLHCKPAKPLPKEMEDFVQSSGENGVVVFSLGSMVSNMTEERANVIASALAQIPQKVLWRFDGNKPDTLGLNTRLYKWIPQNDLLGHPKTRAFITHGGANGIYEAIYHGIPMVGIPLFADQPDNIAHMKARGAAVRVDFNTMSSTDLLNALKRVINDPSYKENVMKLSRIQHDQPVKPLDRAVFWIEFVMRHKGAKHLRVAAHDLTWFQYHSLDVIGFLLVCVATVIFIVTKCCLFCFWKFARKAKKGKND

[18] = Drug level in monkey hepatocytes treated with [14C]-rivoglitazone at 30 uM after 3 hrs by radio-HPLC/LC-MS/MS analysis in presence of UDPGA and UDPGA/SAM; conditions: cynomolgus monkey
[19] = Drug level in cynomolgus monkey liver microsomes treated with [14C]-rivoglitazone at 20 uM after 2 to 4 hrs by radio-HPLC/LC-MS/MS analysis in presence of NADPH-generating system/SAM and UDPGA/SAM; type: ADME, Macaca fascicularis
Liver microsome [20] = assay: Drug level in Sprague-Dawley rat liver microsomes treated with [14C]-rivoglitazone at 20 uM after 2 to 4 hrs by radio-HPLC/LC-MS/MS analysis in presence of NADPH-generating system/SAM and UDPGA/SAM; type: ADME
Liver microsome [21] = assay: Drug level in human liver microsomes treated with [14C]-rivoglitazone at 20 uM after 2 to 4 hrs by radio-HPLC/LC-MS/MS analysis in presence of NADPH-generating system/SAM and UDPGA/SAM; type: ADME

Retention_time [2] | Drug metabolism (Hepatocyte [11]) | Drug metabolism (Hepatocyte [12]) | Drug metabolism (Liver microsome [13]) | Drug metabolism [14] | Drug metabolism (Liver microsome [15]) | Drug metabolism [16] | Drug metabolism [17] | Drug metabolism [18] | SMILES | further results
18.9 min | – | – | – | – | – | – | – | – | Cn1c(COc2ccc(CC3SC(=O)NC3=O)cc2)nc2ccc(OS(=O)(=O)O)cc21 (stereo not drawn) | Drug metabolism (Hepatocyte [1]): metabolite_detected; Drug metabolism (Hepatocyte [3]): metabolite_detected; Drug metabolism [4]: metabolite_detected
20.4 min | – | – | – | – | – | – | – | – | COc1ccc2nc(COc3ccc(CC(SC)C(N)=O)cc3)n(C)c2c1 (stereo not drawn) | Drug metabolism (Hepatocyte [5]): metabolite_detected; Drug metabolism (Hepatocyte [6]): metabolite_detected; Drug metabolism (Liver microsome [7]): metabolite_detected; Drug metabolism [8]: metabolite_detected; Drug metabolism (Liver microsome [9]): metabolite_detected; Drug metabolism [10]: metabolite_detected
19.8 min | metabolite_detected | metabolite_detected | metabolite_detected | metabolite_detected | metabolite_detected | metabolite_detected | metabolite_detected | metabolite_detected | COc1ccc2nc(COc3ccc(CC4SC(=O)N([C@@H]5O[C@H](C(=O)O)[C@@H](O)[C@H](O)[C@H]5O)C4=O)cc3)n(C)c2c1 (stereo partly drawn) | –
17.3 min | metabolite_detected | metabolite_detected | metabolite_detected | metabolite_detected | metabolite_detected | metabolite_detected | metabolite_detected | metabolite_detected | COc1ccc2nc(COc3ccc(CC(SC(=O)N[C@@H]4O[C@H](C(=O)O)[C@@H](O)[C@H](O)[C@H]4O)C(=O)O)cc3)n(C)c2c1 (stereo partly drawn) | –
24.2 min | – | – | – | – | – | – | – | – | COc1ccc2nc(COc3ccc(CC(SC)C(=O)O)cc3)n(C)c2c1 (stereo not drawn) | Drug metabolism [19]: metabolite_detected; Drug metabolism (Liver microsome [20]): metabolite_detected; Drug metabolism (Liver microsome [21]): metabolite_detected
